Values after ≈ are worked out from the molar mass of the structure shown. Active and inactive are the calls of the source. How the calls were made is not given here.
Columns and labels:
Assay type in all cases: functional
Staphylococcus aureus [1] = assay: Antibacterial activity against Staphylococcus aureus Newman after 18 hrs by two fold serial dilution method
Outline: (§1)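 Strains were grown overnight at 37 °C in TSB without antibiotic, diluted 1000-fold, and grown 2–3 h to A600 0.6. They were then diluted 1:400 in fresh TSB. Compounds in DMSO were two-fold serially diluted to a final 0.39–50 and mixed with an equal volume of bacteria. A600 was read after 18 h. MIC is the lowest concentration inhibiting growth. Triplicate; vancomycin and tetracycline were positive controls.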

Escherichia coli = assay: Antibacterial activity against Escherichia coli AB1157 at 50 ug/ml after 18 hrs by two fold serial dilution method; outline: as §1
Staphylococcus aureus [2] = assay: Antibacterial activity against aminoglycosides/tetracycline-resistant Staphylococcus aureus NRS-1 after 18 hrs by two fold serial dilution method; settings: NRS-1, 18 h
Outline: (§2)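 Strains grown overnight at 37 °C in TSB without antibiotic. Cultures were diluted 1000-fold, grown at 37 °C for 2–3 h to A600 0.6, then diluted 1:400 in fresh TSB. Equal volumes of bacteria and two-fold serial DMSO dilutions (final 0.39–50) were mixed. A600 was read after 18 h. MIC was the lowest concentration inhibiting growth. Run in triplicate, with vancomycin and tetracycline controls.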

Staphylococcus aureus [3] = assay: Antibacterial activity against erythromycin-resistant Staphylococcus aureus NRS-70 after 18 hrs by two fold serial dilution method; settings: NRS-70, 18 h; outline: as §2
Staphylococcus aureus [4] = assay: Antibacterial activity against oxacillin/tetracycline-resistant Staphylococcus aureus NRS-100 after 18 hrs by two fold serial dilution method; settings: NRS-100, 18 h; outline: as §2
Staphylococcus aureus [5] = assay: Antibacterial activity against gentamicin-resistant Staphylococcus aureus NRS-108 after 18 hrs by two fold serial dilution method; settings: NRS-108, 18 h; outline: as §2
Staphylococcus aureus [6] = assay: Antibacterial activity against linezolid-resistant Staphylococcus aureus NRS-271 containing phage type E-MRSA after 18 hrs by two fold serial dilution method; settings: NRS-271, 18 h; outline: as §2

| SMILES | MIC (Staphylococcus aureus [1]) [µM] | Activity (Escherichia coli) | other results |
| --- | --- | --- | --- |
| CC(C)c1cc2c(cc1Br)[C@@]1(C)CCC[C@@](C)(C(=O)O)[C@@H]1C/C2=N\OCCNC(=O)c1ccc(C(F)(F)F)cc1 | 5.02 to 8.02 (≈ 3.13 to 5 µg/mL) | inactive |  |
| CC(C)c1cc2c(cc1Br)[C@@]1(C)CCC[C@@](C)(C(=O)O)[C@@H]1C/C2=N\OCCNC(=O)c1cccs1 | > 89 | inactive |  |
| CC(C)c1cc2c(cc1Br)[C@@]1(C)CCC[C@@](C)(C(=O)O)[C@@H]1C/C2=N\OCCNC(=O)Cc1ccccc1C(F)(F)F | 7.84 (≈ 5 µg/mL) | inactive |  |
| CN[C@H](CC(C)C)C(=O)N[C@H]1C(=O)N[C@@H](CC(N)=O)C(=O)N[C@H]2C(=O)N[C@H]3C(=O)N[C@H](C(=O)N[C@H](C(=O)O)c4cc(O)cc(O)c4-c4cc3ccc4O)[C@H](O)c3ccc(c(Cl)c3)Oc3cc2cc(c3O[C@@H]2O[C@H](CO)[C@@H](O)[C@H](O)[C@H]2O[C@H]2C[C@](C)(N)[C@H](O)[C@H](C)O2)Oc2ccc(cc2Cl)[C@H]1O [VANCOMYCIN] | < 1.73 |  | MIC (Staphylococcus aureus [2]): 1.72 to 3.45 µM (≈ 2.49 to 5 µg/mL); MIC (Staphylococcus aureus [3]): < 1.72 µM; MIC (Staphylococcus aureus [4]): 0.86 to 1.72 µM (≈ 1.25 to 2.49 µg/mL); MIC (Staphylococcus aureus [5]): < 1.72 µM; MIC (Staphylococcus aureus [6]): < 1.72 µM |
| COc1ccccc1C(=O)NCCO/N=C1\C[C@H]2[C@](C)(C(=O)O)CCC[C@]2(C)c2cc(Br)c(C(C)C)cc21 | 8.54 to 10.7 (≈ 5 to 6.25 µg/mL) | inactive |  |
| CC(C)c1cc2c(cc1Br)[C@@]1(C)CCC[C@@](C)(C(=O)O)[C@@H]1C/C2=N\OCCNC(=O)Cc1ccccc1 | 17.6 (≈ 10 µg/mL) | inactive |  |
| CC(C)c1ccc2c(c1)CC[C@H]1[C@](C)(C(=O)O)CCC[C@]21C [DEHYDROABIETIC ACID] | 41.6 to 66.6 (≈ 12.5 to 20 µg/mL) | inactive |  |
| CC(C)c1cc2c(cc1Br)[C@@]1(C)CCC[C@@](C)(C(=O)O)[C@@H]1C/C2=N\OCCNC(=O)c1c(F)c(F)c(F)c(F)c1F | 5.81 to 7.75 (≈ 3.75 to 5 µg/mL) | inactive |  |
| COc1ccc(C(=O)NCCO/N=C2\C[C@H]3[C@](C)(C(=O)O)CCC[C@]3(C)c3cc(Br)c(C(C)C)cc32)cc1 | 25.6 to 34.2 (≈ 15 to 20 µg/mL) | inactive |  |
| Cc1ccc(C(=O)NCCCO/N=C2\C[C@H]3[C@](C)(C(=O)O)CCC[C@]3(C)c3cc(Br)c(C(C)C)cc32)s1 | 6.36 to 8.48 (≈ 3.75 to 5 µg/mL) | inactive |  |
| CC(C)c1cc2c(cc1Br)[C@@]1(C)CCC[C@@](C)(C(=O)O)[C@@H]1C/C2=N\OCCN | > 111 | inactive |  |
| CC(C)c1cc2c(cc1Br)[C@@]1(C)CCC[C@@](C)(C(=O)O)[C@@H]1C/C2=N\OCCNC(=O)Cc1ccc(C(F)(F)F)cc1 | 5.88 to 7.84 (≈ 3.75 to 5 µg/mL) | inactive |  |
| CC(=O)NCCO/N=C1\C[C@H]2[C@](C)(C(=O)O)CCC[C@]2(C)c2cc(Br)c(C(C)C)cc21 | > 101 | inactive |  |
| CCc1ccc(C(=O)NCCO/N=C2\C[C@H]3[C@](C)(C(=O)O)CCC[C@]3(C)c3cc(Br)c(C(C)C)cc32)cc1 | 4.28 to 6.42 (≈ 2.5 to 3.75 µg/mL) | inactive |  |
| CC(C)c1cc2c(cc1Br)[C@@]1(C)CCC[C@@](C)(C(=O)O)[C@@H]1C/C2=N\OCCCNC(=O)c1cccs1 | > 86.9 | inactive |  |
| CC(C)c1cc2c(cc1Br)[C@@]1(C)CCC[C@@](C)(C(=O)O)[C@@H]1C/C2=N\OCCCNC(=O)C(C)(C)C | 72.8 to 91 (≈ 40 to 50 µg/mL) | inactive |  |
| CC(C)c1cc2c(cc1Br)[C@@]1(C)CCC[C@@](C)(C(=O)O)[C@@H]1C/C2=N\OCCCNC(=O)C1CC1 | 56.2 to 75 (≈ 30 to 40 µg/mL) | inactive |  |
| CC(C)C(=O)NCCO/N=C1\C[C@H]2[C@](C)(C(=O)O)CCC[C@]2(C)c2cc(Br)c(C(C)C)cc21 | 76.7 to 95.9 (≈ 40 to 50 µg/mL) | inactive |  |
| CC(C)c1cc2c(cc1Br)[C@@]1(C)CCC[C@@](C)(C(=O)O)[C@@H]1C/C2=N\OCCCN | > 107 | inactive |  |
| CC(C)c1cc2c(cc1Br)[C@@]1(C)CCC[C@@](C)(C(=O)O)[C@@H]1C/C2=N\OCCNC(=O)c1ccccc1 | 18 to 22.5 (≈ 10 to 12.5 µg/mL) | inactive |  |
| CCCCCC(=O)NCCO/N=C1\C[C@H]2[C@](C)(C(=O)O)CCC[C@]2(C)c2cc(Br)c(C(C)C)cc21 | 13.6 to 18.2 (≈ 7.5 to 10 µg/mL) | inactive |  |

| SMILES | MIC (Staphylococcus aureus [1]) [µM] | Activity (Escherichia coli) | other results |
| --- | --- | --- | --- |
| CC(C)c1cc2c(cc1Br)[C@@]1(C)CCC[C@@](C)(C(=O)O)[C@@H]1C/C2=N\OCCCNC(=O)c1ccccn1 | 21.9 (≈ 12.5 µg/mL) | inactive |  |
| CC(C)c1cc2c(cc1Br)[C@@]1(C)CCC[C@@](C)(C(=O)O)[C@@H]1C/C2=N\OCCNC(=O)c1ccccc1F | 13.1 to 17.4 (≈ 7.5 to 10 µg/mL) | inactive |  |
| CC(C)c1cc2c(cc1Br)[C@@]1(C)CCC[C@@](C)(C(=O)O)[C@@H]1C/C2=N\OCCNC(=O)c1ccccc1C(F)(F)F | 10 to 20.1 (≈ 6.25 to 12.5 µg/mL) | inactive |  |
| CC(C)c1cc2c(cc1Br)[C@@]1(C)CCC[C@@](C)(C(=O)O)[C@@H]1C/C2=N\OCCNC(=O)c1ccco1 | 36.7 to 45.8 (≈ 20 to 25 µg/mL) | inactive |  |
| CC(C)c1cc2c(cc1Br)[C@@]1(C)CCC[C@@](C)(C(=O)O)[C@@H]1C/C2=N\OCCCNC(=O)Cc1ccccc1 | 17.1 (≈ 10 µg/mL) | inactive |  |
| CC(C)c1cc2c(cc1Br)[C@@]1(C)CCC[C@@](C)(C(=O)O)[C@@H]1C/C2=N\OCCCNC(=O)Cc1ccccc1C(F)(F)F | 7.67 (≈ 5 µg/mL) | inactive |  |
| CC(C)c1cc2c(cc1Br)[C@@]1(C)CCC[C@@](C)(C(=O)O)[C@@H]1C/C2=N\OCCNC(=O)C1CC1 | 57.8 to 77 (≈ 30 to 40 µg/mL) | inactive |  |
| CC(C)c1cc2c(cc1Br)[C@@]1(C)CCC[C@@](C)(C(=O)O)[C@@H]1C/C2=N\OCCCNC(=O)c1ccccc1F | 8.51 to 10.6 (≈ 5 to 6.25 µg/mL) | inactive |  |
| CC(C)c1cc2c(cc1Br)[C@@]1(C)CCC[C@@](C)(C(=O)O)[C@@H]1C/C2=N\OCCNC(=O)c1ccccn1 | 26.9 to 35.9 (≈ 15 to 20 µg/mL) | inactive |  |
| CC(C)c1cc2c(cc1Br)[C@@]1(C)CCC[C@@](C)(C(=O)O)[C@@H]1C/C2=N\OCCCNC(=O)c1c(F)c(F)c(F)c(F)c1F | 5.69 to 7.58 (≈ 3.75 to 5 µg/mL) | inactive |  |
| CC(C)c1cc2c(cc1Br)[C@@]1(C)CCC[C@@](C)(C(=O)O)[C@@H]1C/C2=N\OCCCNC(=O)c1ccsc1 | 17.4 (≈ 10 µg/mL) | inactive |  |
| CC(C)c1cc2c(cc1Br)[C@@]1(C)CCC[C@@](C)(C(=O)O)[C@@H]1C/C2=N\OCCNC(=O)Cc1cccc(C(F)(F)F)c1 | 5.88 to 7.84 (≈ 3.75 to 5 µg/mL) | inactive |  |
| COc1ccc(C(=O)NCCCO/N=C2\C[C@H]3[C@](C)(C(=O)O)CCC[C@]3(C)c3cc(Br)c(C(C)C)cc32)cc1 | 12.5 to 16.7 (≈ 7.5 to 10 µg/mL) | inactive |  |
| CC(C)c1cc2c(cc1Br)[C@@]1(C)CCC[C@@](C)(C(=O)O)[C@@H]1C/C2=N\OCCNC(=O)c1cc(Br)cs1 | 5.86 to 7.81 (≈ 3.75 to 5 µg/mL) | inactive |  |
| CC(C)c1cc2c(cc1Br)[C@@]1(C)CCC[C@@](C)(C(=O)O)[C@@H]1C/C2=N\OCCNC(=O)c1ccsc1 | > 89 | inactive |  |
| CC(C)c1cc2c(cc1Br)[C@@]1(C)CCC[C@@](C)(C(=O)O)[C@@H]1C/C2=N\OCCCNC(=O)c1ccccc1 | 8.78 (≈ 5 µg/mL) | inactive |  |
| CC(C)c1cc2c(cc1Br)[C@@]1(C)CCC[C@@](C)(C(=O)O)[C@@H]1C/C2=N\OCCCNC(=O)c1cc2ccccc2[nH]1 | > 41.1 | inactive |  |
| CC(C)c1cc2c(cc1Br)[C@@]1(C)CCC[C@@](C)(C(=O)O)[C@@H]1C/C2=N\OCCCNC(=O)c1ccccc1C(F)(F)F | 7.84 to 9.8 (≈ 5 to 6.25 µg/mL) | inactive |  |
| CC(C)c1cc2c(cc1Br)[C@@]1(C)CCC[C@@](C)(C(=O)O)[C@@H]1C/C2=N\OCCNC(=O)c1ccc[nH]1 | 5.75 to 9.18 (≈ 3.13 to 5 µg/mL) | inactive |  |
| Cc1ccc(C(=O)NCCO/N=C2\C[C@H]3[C@](C)(C(=O)O)CCC[C@]3(C)c3cc(Br)c(C(C)C)cc32)s1 | 13 to 17.4 (≈ 7.5 to 10 µg/mL) | inactive |  |

Source: ChEMBL document CHEMBL3997768, “The synthesis and antistaphylococcal activity of dehydroabietic acid derivatives: modifications at C12 and C7” (2017)
